From ChEMBL document CHEMBL1124067, “Design of potent cyclic gonadotropin releasing hormone antagonists” (J Med Chem, 1988)
“And” between values parts separate entries of the source, which are not always exact repeats. Equal entries are not always repeated. Positions of bridges follow the written chain, without caps; N, C: chain ends. Non-standard residues stand in square brackets, D forms with d. Residues, ends and D or L forms follow the SMILES beside them. dPhe(4-Cl) = N[C@H](Cc1ccc(Cl)cc1)C(=O)O; d2Nal = N[C@H](Cc1ccc2ccccc2c1)C(=O)O; d3Pal = N[C@H](Cc1cccnc1)C(=O)O

Assays:
Format in all cases: functional
Rattus norvegicus [1] = test: Effect of oral administration of compound (3 mg) on LH secretion by castrated male rats; ng of LH/mL
Summary of the method: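 Adult Sprague-Dawley male rats, castrated under light ether anesthesia 7-10 days before assay. Peptide dissolved in 2 N HOAc, then diluted in 0.1% BSA-0.04 M phosphate buffer pH 7.4. Given by gavage tube (0.5 mL) under ether. Blood sampled before treatment and 5 h after. Plasma LH in ng/mL, mean ± SEM, five rats per treatment.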

Rattus norvegicus [2] = species on record: Rattus norvegicus; test: Effect on GnRH-induced LH secretion in intact male rats at 100 ug of compound along with 50 ng of GnRH; ng of LH/mL
Summary of the method: (§1)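 Intact adult male Sprague-Dawley rats. Antagonist injected iv into the jugular vein (1 mL) under ether, immediately before GnRH. Peptide dissolved in 2 N HOAc, then diluted in 0.1% BSA-0.04 M phosphate buffer pH 7.4. Blood taken 10 min after injection. Plasma LH in ng/mL ± SEM, six rats per treatment.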

Rattus norvegicus [3] = species on record: Rattus norvegicus; test: Effect on GnRH-induced LH secretion in intact male rats at 25 ug of compound along with 50 ng of GnRH; ng of LH/mL; summary of the method: as §1
Rattus norvegicus [4] = test: In vivo antiovulatory assay (AOA) carried out in rats injected sc
Summary of the method: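 Antiovulatory assay following Corbin and Beattie. Cycling rats injected sc at noon on proestrus with peptide dissolved in saline (200 μL). Dose in micrograms; read-out is the number of rats ovulating out of the total.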

CC(=O)N[C@H](Cc1ccc2ccccc2c1)C(=O)N[C@H](Cc1ccc(Cl)cc1)C(=O)N[C@H](Cc1cccnc1)C(=O)N[C@H]1CSSC[C@@H](C(N)=O)NC(=O)[C@@H]2CCCN2C(=O)[C@H](CCCNC(=N)N)NC(=O)[C@H](CC(C)C)NC(=O)[C@@H](Cc2cccnc2)NC(=O)[C@H](CCCNC(=N)N)NC1=O (Ac-[d2Nal][dPhe(4-Cl)][d3Pal]CR[d3Pal]LRPC-NH2; disulfide 4-10)
Activity (Rattus norvegicus [1]): 8.31
Activity (Rattus norvegicus [2]): 1.4
Activity (Rattus norvegicus [3]): 1.62
Dose (Rattus norvegicus [4]): 10 µg and 25 µg
